{
  "source": "ChEMBL document CHEMBL1124809",
  "about": "“Synthesis and biological evaluation of analogues of Pro-Leu-Gly-NH2 modified at the leucyl residue” (J Med Chem, 1990)",
  "key": {"[1]": {"target": "D(2) dopamine receptor (Bos taurus) (UniProt P20288)", "sequence (P20288 whole entry)": "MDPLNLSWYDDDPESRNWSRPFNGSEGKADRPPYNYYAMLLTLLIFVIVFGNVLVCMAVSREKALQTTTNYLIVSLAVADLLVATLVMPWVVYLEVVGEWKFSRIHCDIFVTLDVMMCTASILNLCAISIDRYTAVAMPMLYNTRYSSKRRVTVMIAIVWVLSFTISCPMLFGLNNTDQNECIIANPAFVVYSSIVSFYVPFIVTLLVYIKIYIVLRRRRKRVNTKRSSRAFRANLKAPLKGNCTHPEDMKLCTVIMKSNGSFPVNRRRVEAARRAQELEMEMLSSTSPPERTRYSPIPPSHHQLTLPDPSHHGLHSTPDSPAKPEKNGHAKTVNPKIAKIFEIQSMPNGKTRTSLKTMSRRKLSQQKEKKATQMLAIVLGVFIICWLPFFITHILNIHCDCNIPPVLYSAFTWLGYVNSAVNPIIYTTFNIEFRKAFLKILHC", "assay": "Ability to enhance the binding of [3H]ADTN to Dopamine receptor D2 isolated from bovine striatal membranes; maximum effect at 0.1 uM", "summary_of_the_method": "(§1)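 Membranes from freshly dissected bovine caudate, homogenized in 50 mM Tris-HCl/1 mM EDTA pH 7.4, centrifuged twice at 27000g. Resuspended in Tris-HCl with ascorbate, MnCl2, DTT, PMSF, soybean trypsin inhibitor and bacitracin. 0.2–0.3 mg protein incubated with 8 nM [3H]ADTN ± peptide (10⁻¹²–10⁻⁴ M) for 10 min at 37 °C in triplicate. GF/B filtration, scintillation counting, % increase in specific binding over control.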"}, "[2]": {"target": "D(2) dopamine receptor (Bos taurus) (UniProt P20288)", "assay": "Ability to enhance the binding of [3H]ADTN to dopamine receptor D2 isolated from bovine striatal membranes; inactive", "summary_of_the_method": "as §1"}, "[3]": {"target": "D(2) dopamine receptor (Bos taurus) (UniProt P20288)", "assay": "Ability to enhance the binding of [3H]-ADTN to Dopamine receptor D2 isolated from bovine caudate membranes at 1 uM concentration", "summary_of_the_method": "as §1"}, "[4]": {"target": "D(2) dopamine receptor (Bos taurus) (UniProt P20288)", "assay": "Ability to stimulate the binding of [3H]ADTN to Dopamine receptor D2 isolated from bovine striatal membranes at 1 uM concentration", "summary_of_the_method": "as §1"}},
  "note": "Calls of active or inactive are those of the source. The rule behind the calls is not given here. Where a SMILES comes first, the peptide text is derived from it. [ ]: non-standard residue; d: D form. Phe(4-NO2) = N[C@@H](Cc1ccc([N+](=O)[O-])cc1)C(=O)O; Phg = N[C@H](C(=O)O)c1ccccc1; Nle = CCCC[C@H](N)C(=O)O; Nva = CCC[C@H](N)C(=O)O; Abu = CC[C@H](N)C(=O)O",
  "data": [
    {"smiles": "CCCC[C@H](NC(=O)[C@@H]1CCCN1)C(=O)NCC(N)=O", "note": "(H-Pro-[Nle]-Gly-NH2)", "values": [
      {"measurement": "Activity", "setting": "[1]", "result": "Active"}
    ]},
    {"smiles": "CCC[C@H](NC(=O)[C@@H]1CCCN1)C(=O)NCC(N)=O", "note": "(H-Pro-[Nva]-Gly-NH2)", "values": [
      {"measurement": "Activity", "setting": "[2]", "result": "inactive"}
    ]},
    {"smiles": "CC[C@H](C)[C@H](NC(=O)[C@@H]1CCCN1)C(=O)NCC(N)=O", "note": "(H-Pro-Ile-Gly-NH2)", "values": [
      {"measurement": "Activity", "setting": "[2]", "result": "inactive"}
    ]},
    {"smiles": "NC(=O)CNC(=O)[C@H](Cc1ccc([N+](=O)[O-])cc1)NC(=O)[C@@H]1CCCN1", "note": "(H-Pro-[Phe(4-NO2)]-Gly-NH2)", "values": [
      {"measurement": "Activity", "setting": "[2]", "result": "inactive"}
    ]},
    {"smiles": "NC(=O)CNC(=O)[C@@H](NC(=O)[C@@H]1CCCN1)c1ccccc1", "note": "(H-Pro-[Phg]-Gly-NH2)", "values": [
      {"measurement": "Activity", "setting": "[2]", "result": "inactive"}
    ]},
    {"smiles": "NC(=O)CNC(=O)[C@H](CCc1ccccc1)NC(=O)[C@H]1CCCN1", "values": [
      {"measurement": "Activity", "setting": "[2]", "result": "inactive"}
    ]},
    {"smiles": "CC(C)C[C@H](NC(=O)[C@@H]1CCCN1)C(=O)NCC(N)=O", "note": "(H-Pro-Leu-Gly-NH2)", "values": [
      {"measurement": "Stimulation", "setting": "[3]", "result": 27, "unit": "%"}
    ]},
    {"smiles": "NC(=O)CNC(=O)[C@H](Cc1ccccc1)NC(=O)[C@@H]1CCCN1", "note": "(H-Pro-Phe-Gly-NH2)", "values": [
      {"measurement": "Stimulation", "setting": "[4]", "result": 31, "unit": "%"}
    ]},
    {"smiles": "NC(=O)CNC(=O)[C@H](CCc1ccccc1)NC(=O)[C@@H]1CCCN1", "values": [
      {"measurement": "Activity", "setting": "[2]", "result": "inactive"}
    ]},
    {"smiles": "COc1ccc(C[C@H](NC(=O)[C@@H]2CCCN2)C(=O)NCC(N)=O)cc1", "note": "(H-Pro-Tyr(Me)-Gly-NH2)", "values": [
      {"measurement": "Activity", "setting": "[2]", "result": "inactive"}
    ]},
    {"smiles": "CC[C@H](NC(=O)[C@@H]1CCCN1)C(=O)NCC(N)=O", "note": "(H-Pro-[Abu]-Gly-NH2)", "values": [
      {"measurement": "Activity", "setting": "[2]", "result": "inactive"}
    ]}
  ]
}
